Reference: ChEMBL document CHEMBL1949535, “Synthesis and preliminary antibacterial evaluation of Linezolid-like 1,2,4-oxadiazole derivatives” (2012)
In brackets after ≈: the same amount, converted by molar mass.

Tests used:
Type in all cases: functional
Escherichia coli [1] = assay: Antibacterial activity against Escherichia coli 3350 after 16 to 20 hrs by microbroth dilution method
Summary of the method: (§1)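 CLSI broth microdilution in Mueller-Hinton broth. Compounds were dissolved in 100% DMSO and serially two-fold diluted to cover 0.12 to >256 mg/L. An equal volume of inoculum at 1 × 10⁶ CFU/mL was added, then plates were incubated at 35 °C for 16–20 h. MIC was the lowest concentration with no visible growth. DMSO and uninoculated-medium controls were run in parallel.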

Streptococcus pyogenes [2] = assay: Antibacterial activity against erythromycin-resistant Streptococcus pyogenes 24 after 16 to 20 hrs by microbroth dilution method
Summary of the method: (§2)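 CLSI broth microdilution in Mueller-Hinton broth. Compound stocks in 100% DMSO, serially diluted two-fold to 0.12->256 mg/L. An equal volume of inoculum at 1 x 10⁶ CFU/mL was added to each well. Plates were incubated 16-20 h at 35 °C. MIC (mg/L) was taken as the lowest concentration with no visible growth. DMSO and uninoculated-medium controls were run in parallel.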

Streptococcus pyogenes [3] = assay: Antibacterial activity against erythromycin-resistant Streptococcus pyogenes 47 after 16 to 20 hrs by microbroth dilution method; summary of the method: as §2
Serratia marcescens = assay: Antibacterial activity against Serratia marcescens Mel 522 after 16 to 20 hrs by microbroth dilution method; summary of the method: as §1
Streptococcus pyogenes [4] = assay: Antibacterial activity against erythromycin-sensitive Streptococcus pyogenes 9 after 16 to 20 hrs by microbroth dilution method; summary of the method: as §1
Escherichia coli [5] = assay: Antibacterial activity against Escherichia coli ATCC 25922 after 16 to 20 hrs by microbroth dilution method; summary of the method: as §1
Streptococcus pyogenes [6] = assay: Antibacterial activity against erythromycin-sensitive Streptococcus pyogenes 12 after 16 to 20 hrs by microbroth dilution method; summary of the method: as §1
Streptococcus pneumoniae = assay: Antibacterial activity against Streptococcus pneumoniae PEN-1 after 16 to 20 hrs by microbroth dilution method; conditions: PEN I; summary of the method: as §1
Staphylococcus aureus [7] = assay: Antibacterial activity against methicillin-resistant Staphylococcus aureus C530 after 16 to 20 hrs by microbroth dilution method; summary of the method: as §2
Staphylococcus aureus [8] = assay: Antibacterial activity against methicillin-sensitive Staphylococcus aureus ATCC 25923 after 16 to 20 hrs by microbroth dilution method; summary of the method: as §1
Streptococcus pyogenes [9] = assay: Antibacterial activity against erythromycin-sensitive Streptococcus pyogenes 3 after 16 to 20 hrs by microbroth dilution method; summary of the method: as §1
Streptococcus pyogenes [10] = assay: Antibacterial activity against Streptococcus pyogenes ATCC 19615 after 16 to 20 hrs by microbroth dilution method; summary of the method: as §2
Streptococcus pyogenes [11] = assay: Antibacterial activity against erythromycin-resistant Streptococcus pyogenes 6 after 16 to 20 hrs by microbroth dilution method; summary of the method: as §2
Staphylococcus aureus [12] = assay: Antibacterial activity against methicillin-sensitive Staphylococcus aureus ATCC 29213 after 16 to 20 hrs by microbroth dilution method; summary of the method: as §1
Staphylococcus aureus [13] = assay: Antibacterial activity against methicillin-resistant glycopeptide-intermediate Staphylococcus aureus Mu50 after 16 to 20 hrs by microbroth dilution method; summary of the method: as §2
Staphylococcus aureus [14] = assay: Antibacterial activity against Staphylococcus aureus ATCC 43300 after 16 to 20 hrs by microbroth dilution method; summary of the method: as §1

Row | SMILES | MIC (Escherichia coli [1]) | MIC (Streptococcus pyogenes [2]) | MIC (Streptococcus pyogenes [3]) | MIC (Serratia marcescens) | MIC (Streptococcus pyogenes [4]) | MIC (Escherichia coli [5]) | MIC (Streptococcus pyogenes [6]) | MIC (Streptococcus pneumoniae) | MIC (Staphylococcus aureus [7]) | MIC (Staphylococcus aureus [8]) | MIC (Streptococcus pyogenes [9]) | MIC (Streptococcus pyogenes [10]) | MIC (Streptococcus pyogenes [11]) | MIC (Staphylococcus aureus [12]) | MIC (Staphylococcus aureus [13]) | MIC (Staphylococcus aureus [14])
1 | CC(=O)NCc1noc(-c2ccc(N3CCOCC3)cc2)n1 | 128 µg/mL (≈ 423 µM) | 64 µg/mL (≈ 212 µM) | 64 µg/mL (≈ 212 µM) | 128 µg/mL (≈ 423 µM) | 128 µg/mL (≈ 423 µM) | > 256 µg/mL | 128 µg/mL (≈ 423 µM) | 128 µg/mL (≈ 423 µM) | > 256 µg/mL | > 256 µg/mL | 128 µg/mL (≈ 423 µM) | 128 µg/mL (≈ 423 µM) | 128 µg/mL (≈ 423 µM) | > 256 µg/mL | > 256 µg/mL | > 256 µg/mL
2 | CC(=O)NCc1noc(-c2ccc(N3CCOCC3)c(F)c2)n1 | 128 µg/mL (≈ 400 µM) | 128 µg/mL (≈ 400 µM) | > 256 µg/mL | > 256 µg/mL | > 256 µg/mL | 128 µg/mL (≈ 400 µM) | 128 µg/mL (≈ 400 µM) | > 256 µg/mL | > 256 µg/mL | > 256 µg/mL | > 256 µg/mL | 128 µg/mL (≈ 400 µM) | 128 µg/mL (≈ 400 µM) | > 256 µg/mL | > 256 µg/mL | > 256 µg/mL
3 | CC(=O)NCc1noc(-c2cc(F)c(N3CCOCC3)c(F)c2)n1 | 128 µg/mL (≈ 378 µM) | > 256 µg/mL | 128 µg/mL (≈ 378 µM) | > 256 µg/mL | > 256 µg/mL | 128 µg/mL (≈ 378 µM) | > 256 µg/mL | > 256 µg/mL | > 256 µg/mL | > 256 µg/mL | > 256 µg/mL | 128 µg/mL (≈ 378 µM) | 128 µg/mL (≈ 378 µM) | > 256 µg/mL | > 256 µg/mL | > 256 µg/mL
4 | CC(=O)NCc1noc(-c2cc(F)c(N3CCOCC3)c(F)c2F)n1 | 128 µg/mL (≈ 359 µM) | > 256 µg/mL | 128 µg/mL (≈ 359 µM) | > 256 µg/mL | > 256 µg/mL | 128 µg/mL (≈ 359 µM) | > 256 µg/mL | > 256 µg/mL | > 256 µg/mL | > 256 µg/mL | > 256 µg/mL | 128 µg/mL (≈ 359 µM) | 128 µg/mL (≈ 359 µM) | > 256 µg/mL | > 256 µg/mL | > 256 µg/mL
5 | CC(=O)NCc1noc(-c2c(F)c(F)c(N3CCOCC3)c(F)c2F)n1 | > 256 µg/mL | > 256 µg/mL | > 256 µg/mL | > 256 µg/mL | > 256 µg/mL | 128 µg/mL (≈ 342 µM) | > 256 µg/mL | > 256 µg/mL | > 256 µg/mL | > 256 µg/mL | > 256 µg/mL | > 256 µg/mL | > 256 µg/mL | > 256 µg/mL | > 256 µg/mL | > 256 µg/mL
6 | NC(=O)c1noc(-c2ccc(N3CCOCC3)cc2)n1 | 128 µg/mL (≈ 467 µM) | > 256 µg/mL | > 256 µg/mL | 128 µg/mL (≈ 467 µM) | 128 µg/mL (≈ 467 µM) | > 256 µg/mL | 128 µg/mL (≈ 467 µM) | 128 µg/mL (≈ 467 µM) | > 256 µg/mL | > 256 µg/mL | 128 µg/mL (≈ 467 µM) | 128 µg/mL (≈ 467 µM) | 128 µg/mL (≈ 467 µM) | > 256 µg/mL | > 256 µg/mL | > 256 µg/mL
